What was measured:
KB [1] = assay: Increase in adriamycin uptake in modulator-treated cells relative to untreated KB-A1 cells at a concentration of 5 uM; format: functional, Homo sapiens
Summary of the method: (§1)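 DC-3F/AD or KB-A1 cells (5 × 10⁶/mL) were incubated at 37 °C for 5 h with 50 μM adriamycin plus modulator (2.5–10 μM range). ADR fluorescence of 10 000 cells was read by flow cytometry at 4 °C with 488 nm argon-laser excitation. The value is the increase in mean fluorescence of treated cells over untreated cells.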

DC3F/AD [2] = assay: Increase in adriamycin uptake in modulator-treated cells relative to untreated cells at a concentration of 10 uM; format: functional, Cricetulus griseus; summary of the method: as §1
DC3F/AD [3] = assay: In vitro activity in DC-3F/AD cell line Ratio of IC50(actinomycin D alone) / IC50(actinomycin D + modulator) at a concentration of 10 uM
KB [4] = assay: Percent of cell viability remaining after incubating the cells with the modulator alone; format: functional, Homo sapiens; parameters: concentration or dose not given beside the values
Summary of the method: (§2)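 Cells were grown with modulator alone for 4 days under the same conditions as the chemosensitivity assay, and read by MTT. Viability = (absorbance with modulator/absorbance of control cells) × 100. "tox" marks viability below 25%.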

Cricetinae gen. sp. [5] = assay: (§3) Percent of cell viability remaining after incubating the cells with the modulator alone at a concentration of 10 uM; format: functional, Cricetulus griseus; summary of the method: as §2
DC3F/AD [6] = assay: Percent of cell viability remaining after incubating the cells with the modulator alone a concentration of 5 uM; format: functional, Cricetulus griseus; summary of the method: as §2
KB [7] = assay: Compound was evaluated for the in vitro activity in KB-A1 cell line. Activity expressed as fold reversion (Ratio of IC50(adriamycin alone) / IC50(adriamycin + modulator) at a concentration of 5 uM; format: functional, Homo sapiens
Summary of the method: (§4)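 Human epidermoid KB-A1 cells (Pgp-overexpressing) were grown in RPMI 1640 with 10% FCS and 10 mM HEPES (pH 7.4). They were exposed for 4 days to adriamycin (nine graded concentrations, in triplicate) with or without 5 μM modulator. IC50 was read by the MTT assay. Fold reversion = IC50(ADR alone)/IC50(ADR + modulator).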

DC3F/AD [8] = assay: (§5) Increase in adriamycin uptake in modulator-treated cells relative to untreated cells at a concentration of 5 uM; format: functional, Cricetulus griseus; summary of the method: as §1
DC3F/AD [9] = assay: In vitro activity in DC-3F/AD cell line(Ratio of IC50(actinomycin D alone) / IC50(actinomycin D + modulator) at a concentration of 5 uM
DC3F/AD [10] = assay: Percent of cell viability remaining after incubating with a 10 uM concentration; format: functional, Cricetulus griseus; summary of the method: as §2
KB [11] = assay: In vitro activity in KB-A1 cell line activity expressed as fold reversion (Ratio of IC50(adriamycin alone) / IC50(adriamycin + modulator) at a concentration of 5 uM; format: functional, Homo sapiens; summary of the method: as §4
P388 [12] = assay: Antitumor activity of vincristine against P388 leukemia cell line in mice at a dose of 50 mg/kg.; format: functional, Mus musculus
P388 [13] = assay: Antitumor activity of vincristine against P388 leukemia cell line in mice at a dose of 100 mg/kg.; format: functional, Mus musculus
DC3F/AD [14] = assay: as §3; format: functional, Cricetulus griseus; summary of the method: as §2
KB [15] = assay: Compound was evaluated for the in vitro activity in KB-A1 cell line)Activity expressed as fold reversion (Ratio of IC50(adriamycin alone) / IC50(adriamycin + modulator) at a concentration of 5 uM; format: functional, Homo sapiens; summary of the method: as §4
Cricetinae gen. sp. [16] = assay: Compound was evaluated for in vitro activity in DC-3F/AD cell line(Ratio of IC50(actinomycin D alone) / IC50(actinomycin D + modulator) at a concentration of 5 uM
DC3F/AD [17] = assay: Percent of cell viability remaining after incubating the cells with the modulator alone at a concentration of 5 uM; format: functional, Cricetulus griseus; summary of the method: as §2
DC3F/AD [18] = assay: Compound was evaluated for in vitro activity in DC-3F/AD cell line (Ratio of IC50(actinomycin D alone) / IC50(actinomycin D + modulator) at a concentration of 5 uM
KB [19] = assay: as §5; format: functional, Homo sapiens; summary of the method: as §1
P388/VCR [20] = assay: Antitumor activity of vincristine against P388/VCR leukemia in mice at a dose of 50 mg/kg.; format: functional, Mus musculus
P388/VCR [21] = assay: Antitumor activity of vincristine against P388/VCR leukemia in mice at a dose of 100 mg/kg.; format: functional, Mus musculus

Compound	Increase (KB [1])	Increase (DC3F/AD [2])	Fold reversion (DC3F/AD [3])	Viability (KB [4]) [%]	Viability (DC3F/AD [6]) [%]	Increase (DC3F/AD [8])	Fold reversion (DC3F/AD [9])	Viability (DC3F/AD [10]) [%]	Fold reversion (KB [11])	T/C (P388 [12]) [%]	T/C (P388 [13]) [%]	other results
C=CCNc1nc(NCC=C)nc(N2CCN(CC3c4ccccc4CCc4ccccc43)CC2)n1	29.7	24.5	1832	121	84	17.6	464					Viability (Cricetinae gen. sp. [5]): 70%; Fold reversion (KB [7]): 63
C=CCNc1nc(NCC=C)nc(N2CCC(NCC3c4ccccc4CCc4ccccc43)CC2)n1	53.6	38.3	6021	68	98	33	3144	54	252	161	167	
C=CCNc1nc(NCC=C)nc(N2CCC(NCC3c4ccccc4N(C)S(=O)(=O)c4cc(Cl)ccc43)CC2)n1 (configuration not stated)	39.8	24.1	9570	92	91	22.8	2804		147	177	173	Of viability (DC3F/AD [14]): 77%
C=CCNc1nc(NCC=C)nc(N2CCC(NCC(c3ccccc3)S(=O)(=O)c3ccccc3)CC2)n1 (configuration not stated)	41.9	29	817	115	107	21.2	139	92				Fold reversion (KB [15]): 277
C=CCNc1nc(NCC)nc(N2CCC(NCC3c4ccccc4CCc4ccccc43)CC2)n1	45.9	24.9	10684	58	114	23.1	2499	64	201	190	174	
C=CCNc1nc(Cl)nc(N2CCC(NCC3c4ccccc4CCc4ccccc43)CC2)n1	33.8	27.5	2205	63	96	21.6	850	96				Fold reversion (KB [15]): 236
C=CCNc1nc(NCC)nc(N2CCC(NCC3c4ccccc4COc4ccccc43)CC2)n1 (configuration not stated)	38.8	21.8	2630	101	76	18		86	229	196	180	Fold reversion (Cricetinae gen. sp. [16]): 1327
C=CCNc1nc(NCC=C)nc(NCCN2CCN(C3c4ccccc4CCc4ccccc43)CC2)n1	26.2	10.5	<25			10.2						Fold reversion (KB [7]): <25
C=CCNc1nc(NCC=C)nc(N2CCN(C(c3ccc(F)cc3)c3ccc(F)cc3)CC2)n1.CS(=O)(=O)O		17.9	235			7.3	112	63				Viability (DC3F/AD [17]): 65%
COc1ccc(CCN(C)CCCC(C#N)(c2ccc(OC)c(OC)c2)C(C)C)cc1OC (configuration not stated)	13.4	7.5	34	75	43	2.6		39				Fold reversion (DC3F/AD [18]): 3; Fold reversion (KB [7]): 26
C=CCNc1nc(NCCC)nc(N2CCC(NCC3c4ccccc4CCc4ccccc43)CC2)n1		24.9	4455	55	85	27.3	2753	42	221	179	176	Increase (KB [19]): 51.3
C=CCN(CC=C)c1nc(N(CC=C)CC=C)nc(N2CCC(NCC(c3ccccc3)c3ccccc3)CC2)n1			1	78	74		1	65				Fold reversion (KB [15]): 1
C=CCNc1nc(NCC=C)nc(N2CCC(N(C)CC3c4ccccc4CCc4ccccc43)CC2)n1	25.6	21.8	3035	111	70	17.8	834	69	118			
C=CCNc1nc(NCC=C)nc(N2CCC(NCC3c4ccccc4C=Cc4ccccc43)CC2)n1	59.2	25.8	<25	31	86	24.5	1420		640	196	172	
C=CCNc1nc(NCC=C)nc(N2CCC(NC(c3ccccc3)c3ccccc3)CC2)n1		40	1828			25.9	905	61				Viability (DC3F/AD [17]): 75%
C=CCNc1nc(NCC=C)nc(N2CCN(C3c4ccccc4CCc4ccccc43)CC2)n1	11.2	19.3	455	108	92	16.9	309	87				Fold reversion (KB [7]): 36
C=CCNc1nc(NCC=C)nc(N2CCC(NCC3c4ccccc4CCCc4ccccc43)CC2)n1	44.1	21.6	<25	89	105	22.3	2951		177	173	186	
C=CCNc1nc(NCCC)nc(N2CCC(NCC(c3ccccc3)c3ccccc3)CC2)n1	51.5	34.2	2356	93	77	26	965	66	236	176	177	T/C (P388/VCR [20]): 167%; T/C (P388/VCR [21]): 163%
C=CCNc1nc(NC)nc(N2CCC(NCC3c4ccccc4COc4ccccc43)CC2)n1 (configuration not stated)	35	21.5	2203	107	54	16.8	600	75	183	181	163	T/C (P388/VCR [20]): 170%
C=CCNc1nc(NCC=C)nc(N2CCN(NCC3c4ccccc4CCc4ccccc43)CC2)n1	22.8	28.2	1159	96	87	21.1	329	81				Fold reversion (KB [15]): 93
C=CCNc1nc(NCC=C)nc(NCC(O)CN2CCN(C3c4ccccc4CCc4ccccc43)CC2)n1 (configuration not stated)	29.2	27.6	<25			24.3	<25					Fold reversion (KB [7]): <25
